# Experimental data taken from ChEMBL document CHEMBL1142626, “Insecticidal and mutagenic evaluation of two annonaceous acetogenins” (J Nat Prod, 2000).
# Tests used:
# Salmonella typhimurium [1] = experiment: Mutagenic activity in Salmonella Typhimurium TA98 assessed as number of revertants at 0.01 ug/plate in absence of Wistar rat S9 liver homogenate; assay type: toxicity, organism-based; details: salmonella enterica subsp. enterica serovar typhimurium
# Outline: (§1)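 Salmonella/microsome plate test, with or without S9 from livers of male Wistar rats (~200 g). Strain markers and spontaneous revertant counts were routinely verified. Revertants are reported as mean ± standard error of triplicate plates. Strain-specific positive controls were used, with 2-aminoanthracene for all strains when S9 was present.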
# Salmonella typhimurium [2] = experiment: Mutagenic activity in Salmonella Typhimurium TA102 assessed as number of revertants at 0.01 ug/plate in presence of Wistar rat S9 liver homogenate; assay type: toxicity, organism-based, Liver S9 fraction; details: salmonella enterica subsp. enterica serovar typhimurium; outline: as §1
# Salmonella typhimurium [3] = experiment: Mutagenic activity in Salmonella Typhimurium TA102 assessed as number of revertants at 10 ug/plate in presence of Wistar rat S9 liver homogenate; assay type: toxicity, organism-based, Liver S9 fraction; details: salmonella enterica subsp. enterica serovar typhimurium; outline: as §1
# Myzus persicae [4] = experiment: Antifeedant effect against Myzus persicae assessed as inhibition index at 100 ug/cm2 relative to control; assay type: functional; design: scale not given: the % may be the effect or the level left
# Outline: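 Choice settling test on apterous adult M. persicae: 20 boxes of 10 aphids per treatment. Settling inhibition %SI = [1 − (%aphids on treated/%aphids on control surface)] × 100.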
# Salmonella typhimurium [5] = experiment: Mutagenic activity in Salmonella Typhimurium TA98 assessed as number of revertants at 1 ug/plate in absence of Wistar rat S9 liver homogenate; assay type: toxicity, organism-based; details: salmonella enterica subsp. enterica serovar typhimurium; outline: as §1
# Salmonella typhimurium [6] = experiment: Mutagenic activity in Salmonella Typhimurium TA100 assessed as number of revertants at 50 ug/plate in absence of Wistar rat S9 liver homogenate; assay type: toxicity, organism-based; details: salmonella enterica subsp. enterica serovar typhimurium; outline: as §1
# Salmonella typhimurium [7] = experiment: Mutagenic activity in Salmonella Typhimurium TA100 assessed as number of revertants at 1 ug/plate in presence of Wistar rat S9 liver homogenate; assay type: toxicity, organism-based, Liver S9 fraction; details: salmonella enterica subsp. enterica serovar typhimurium; outline: as §1
# Salmonella typhimurium [8] = experiment: Mutagenic activity in Salmonella Typhimurium TA98 assessed as number of revertants at 10 ug/plate in absence of Wistar rat S9 liver homogenate; assay type: toxicity, organism-based; details: salmonella enterica subsp. enterica serovar typhimurium; outline: as §1
# Salmonella typhimurium [9] = experiment: Mutagenic activity in Salmonella Typhimurium TA98 assessed as number of revertants at 50 ug/plate in absence of Wistar rat S9 liver homogenate; assay type: toxicity, organism-based; details: salmonella enterica subsp. enterica serovar typhimurium
# Outline: (§2)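 Salmonella/microsome plate test (Ames) in strain TA98, with genetic markers and spontaneous revertant counts verified routinely. Run with and without S9 mix, the S9 being liver postmitochondrial supernatant from male Wistar rats of about 200 g. Doses ran from 0.01 to 100 µg/plate. Revertants are the mean of triplicate plates with standard error. Positive controls were 0.5 µg 4-nitroquinoline-N-oxide without S9 and 15 µg 2-aminoanthracene with S9.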
# Salmonella typhimurium [10] = experiment: Mutagenic activity in Salmonella Typhimurium TA100 assessed as number of revertants at 0.01 ug/plate in presence of Wistar rat S9 liver homogenate; assay type: toxicity, organism-based, Liver S9 fraction; details: salmonella enterica subsp. enterica serovar typhimurium; outline: as §1
# Salmonella typhimurium [11] = experiment: Mutagenic activity in Salmonella Typhimurium TA102 assessed as number of revertants at 100 ug/plate in presence of Wistar rat S9 liver homogenate; assay type: toxicity, organism-based, Liver S9 fraction; details: salmonella enterica subsp. enterica serovar typhimurium; outline: as §1
# Salmonella typhimurium [12] = experiment: Mutagenic activity in Salmonella Typhimurium TA98 assessed as number of revertants at 50 ug/plate in presence of Wistar rat S9 liver homogenate; assay type: toxicity, organism-based, Liver S9 fraction; details: salmonella enterica subsp. enterica serovar typhimurium; outline: as §2
# Salmonella typhimurium [13] = experiment: Mutagenic activity in Salmonella Typhimurium TA100 assessed as number of revertants at 20 ug/plate in absence of Wistar rat S9 liver homogenate; assay type: toxicity, organism-based; details: salmonella enterica subsp. enterica serovar typhimurium; outline: as §1
# [14] = test system: Leptinotarsa decemlineata; experiment: Antifeedant effect against Leptinotarsa decemlineata assessed as feeding reduction at 10 ug/cm2; assay type: functional, organism-based
# Outline: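 Choice test on leaf disks using adult L. decemlineata or newly emerged fifth-instar S. littoralis larvae. Five to 10 plates per treatment, three insects each. Uneaten leaf-disk area was measured by scanner. %FR = [1 − (treatment/control consumption)] × 100 per arena. Where FR exceeded 50%, EC50 was taken from linear regression of %FR on log dose.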
# Salmonella typhimurium [15] = experiment: Mutagenic activity in Salmonella Typhimurium TA98 assessed as number of revertants at 0.1 ug/plate in presence of Wistar rat S9 liver homogenate; assay type: toxicity, organism-based, Liver S9 fraction; details: salmonella enterica subsp. enterica serovar typhimurium; outline: as §1
# Myzus persicae [16] = experiment: Insecticidal activity against Myzus persicae assessed as increase in mortality at 50 ug/cm2 observed daily for 4 days; assay type: functional, organism-based
# Outline: (§3)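 No-choice test: 20 boxes, each with five same-age apterous adult M. persicae (100 insects). Nymphs produced in the first 48 h were separated from adults and kept in similarly treated boxes. Both were observed daily for 4 days for mortality. Analysed by contingency tables and LSD test.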
# Salmonella typhimurium [17] = experiment: Mutagenic activity in Salmonella Typhimurium TA102 assessed as number of revertants at 20 ug/plate in absence of Wistar rat S9 liver homogenate; assay type: toxicity, organism-based; details: salmonella enterica subsp. enterica serovar typhimurium; outline: as §1
# Salmonella typhimurium [18] = experiment: Mutagenic activity in Salmonella Typhimurium TA102 assessed as number of revertants at 20 ug/plate in presence of Wistar rat S9 liver homogenate; assay type: toxicity, organism-based, Liver S9 fraction; details: salmonella enterica subsp. enterica serovar typhimurium; outline: as §1
# Salmonella typhimurium [19] = experiment: Mutagenic activity in Salmonella Typhimurium TA102 assessed as number of revertants at 1 ug/plate in absence of Wistar rat S9 liver homogenate; assay type: toxicity, organism-based; details: salmonella enterica subsp. enterica serovar typhimurium; outline: as §1
# Salmonella typhimurium [20] = experiment: Mutagenic activity in Salmonella Typhimurium TA100 assessed as number of revertants at 50 ug/plate in presence of Wistar rat S9 liver homogenate; assay type: toxicity, organism-based, Liver S9 fraction; details: salmonella enterica subsp. enterica serovar typhimurium; outline: as §1
# Salmonella typhimurium [21] = experiment: Mutagenic activity in Salmonella Typhimurium TA102 assessed as number of revertants at 1 ug/plate in presence of Wistar rat S9 liver homogenate; assay type: toxicity, organism-based, Liver S9 fraction; details: salmonella enterica subsp. enterica serovar typhimurium; outline: as §1
# Salmonella typhimurium [22] = experiment: Mutagenic activity in Salmonella Typhimurium TA102 assessed as number of revertants at 10 ug/plate in absence of Wistar rat S9 liver homogenate; assay type: toxicity, organism-based; details: salmonella enterica subsp. enterica serovar typhimurium; outline: as §1
# Salmonella typhimurium [23] = experiment: Mutagenic activity in Salmonella Typhimurium TA98 assessed as number of revertants at 1 ug/plate in presence of Wistar rat S9 liver homogenate; assay type: toxicity, organism-based, Liver S9 fraction; details: salmonella enterica subsp. enterica serovar typhimurium; outline: as §1
# Myzus persicae [24] = experiment: Insecticidal activity against Myzus persicae assessed as increase in mortality at 100 ug/cm2 observed daily for 4 days; assay type: functional, organism-based; outline: as §3
smiles,measurement,setting,value
CCCCCC[C@H](O)CCC[C@H](O)[C@H]1CC[C@H]([C@H]2CC[C@H]([C@H](O)CCCCCCCCCCCCC3=C[C@H](C)OC3=O)O2)O1 [SQUAMOCIN],Activity,Salmonella typhimurium [1],27
same,Activity,Salmonella typhimurium [2],414
same,Activity,Salmonella typhimurium [3],419
same,Activity,Myzus persicae [4],<40%
same,Activity,Salmonella typhimurium [5],26
same,Activity,Salmonella typhimurium [6],39
same,Activity,Salmonella typhimurium [7],138
same,Activity,Salmonella typhimurium [8],18
same,Activity,Salmonella typhimurium [9],10
same,Activity,Salmonella typhimurium [10],147
same,Activity,Salmonella typhimurium [11],88
same,Activity,Salmonella typhimurium [12],36
same,Activity,Salmonella typhimurium [13],68
same,Activity,[14],Toxic
same,Activity,Salmonella typhimurium [15],39
same,Activity,Myzus persicae [16],Non-toxic
same,Activity,Salmonella typhimurium [17],98
same,Activity,Salmonella typhimurium [18],139
same,Activity,Salmonella typhimurium [19],182
same,Activity,Salmonella typhimurium [20],118
same,Activity,Salmonella typhimurium [21],422
same,Activity,Salmonella typhimurium [22],108
same,Activity,Salmonella typhimurium [23],39
same,Activity,Myzus persicae [24],Non-toxic
